These results are taken from ChEMBL document CHEMBL1122868, “New antiallergic pyrano [3,2-g]quinoline-2,8-dicarboxylic acids with potential for the topical treatment of asthma” (1985).

As usually defined, the inhibition in vivo is the share of the control response that was lost under treatment. A word on the IC30: it is the concentration needed for an effect of 30%.

For test [1], the species on record is Rattus norvegicus. Put plainly: Inhibitory dose by PCA test […]. As to conditions: read-out: ID50 (the source's name). The format is functional. The procedure, abridged: (§1)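 Rat passive cutaneous anaphylaxis. Female rats (100 g) sensitized intradermally with 0.1 mL rat anti-egg albumin reaginic serum diluted in saline. After 24 h, rats were challenged i.v. with egg albumin, Evans Blue and saline, with the compound in saline given in the same injection. Reactions measured at 20 min; groups of five. ID50 taken from a log-dose regression of 20–80% inhibition.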

The species named for test [2] is Rattus norvegicus. Put plainly: Potency ratio to that of sodium cromoglycate (1.0) using PCA test. The format is functional. The procedure, abridged: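 Passive cutaneous anaphylaxis in female rats sensitized with reaginic anti-egg albumin serum and challenged i.v. at 24 h with antigen plus Evans Blue. Compound in saline was co-injected with antigen; groups of five. Sodium cromoglycate ID50 was determined in each experiment. Potency ratio = ID50(sodium cromoglycate)/ID50(compound), with ID50s from regression lines of inhibition against log dose.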

The test system of test [3] is Canis familiaris. Nature of the test: Percent inhibition by dog hypotension screen assay at 10 ug/Kg per min for 15 min. As to conditions: Canis lupus familiaris, 0.25 h. The format is functional.
For test [4], the system named is Canis familiaris. Put plainly: Activity index by dog hypotension screen assay at 10 ug/Kg per min for 15 min. The format is functional, Canis lupus familiaris.
In test [5] the test system is Canis familiaris. Put plainly: Percent inhibition was evaluated by dog hypotension screen assay at 10 ug/Kg per min for 15 min; inactive. To be noted: Canis lupus familiaris. The format is functional, organism-based. The procedure, abridged:
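In anaesthetized beagles (pentobarbitone 30 mg/kg i.v.), hypotensive responses to a standardized bolus of sodium cromoglycate were established. Test compound was infused i.v. for 15 min, and the cromoglycate bolus was repeated at the end of the infusion and every 30 min over 3 h. Percent inhibition was expressed as area under the curve over 3 h; single experiments.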

Test [6] concerns Canis familiaris. Nature of the test: Activity index was evaluated by dog hypotension screen assay at 20 ug/Kg per min for 15 min. The format is functional, Canis lupus familiaris.
In test [7] the test system is Monkey. Put plainly: (§2) Ability to inhibit histamine release from monkey lung lavage cells. The format is functional. To be noted: Cercopithecidae, in Primates.
Test [8] has as its system Monkey. The description is as §2. The format is functional, Cercopithecidae.
The species named for test [9] is Canis familiaris. Nature of the test: Relative activity in dog hypotension. The format is functional, Canis lupus familiaris.
For test [10], the species on record is Rattus norvegicus. Nature of the test: Compound was evaluated to induce phosphorylation of the 78000 molecular weight mast cell protein; Active to induce phosphorylation. The format is functional.
The species named for test [11] is Rattus norvegicus. Nature of the test: Ability to inhibit histamine release from rat peritoneal mast cells. The format is functional.
Test [12] is filed under the species Rattus norvegicus. Put plainly: Ability to inhibit histamine release from rat peritoneal mast cells using PCA assay. The format is functional. The procedure, abridged:
as §1

The subject of test [13] is Canis familiaris. Nature of the test: Percent inhibition was evaluated by dog hypotension screen assay at 50 ug/Kg per min for 15 min. To be noted: Canis lupus familiaris, 0.25 h. The format is functional.
Test [14] deals with Canis familiaris. Nature of the test: Activity index was evaluated by dog hypotension screen assay at 50 ug/Kg per min for 15 min. The format is functional, Canis lupus familiaris.

Molecules are shown by their SMILES. Calls of active or inactive are those of the source. No cut-off for these calls is given here.

Regarding `CCCc1c2nc(C(=O)O)cc(C)c2cc2c(=O)cc(C(=O)O)oc12`, the ED50 in the test filed under Rattus norvegicus [1] was found to be 0.71 mg/kg. The Potency ratio in the test listed under Rattus norvegicus [2] was 2.97. Further, the inhibition in vivo at 10 µg/kg/min in the test with Canis familiaris [3] was 66%. In the test on Canis familiaris [4], this compound had an Activity index of 6.6.

Take `CCCc1c(C(=O)[O-])nc2c(CCC)c3oc(C(=O)[O-])cc(=O)c3cc2c1Cl.[Na+].[Na+]`: the ED50 in the test listed under Rattus norvegicus [1] worked out at 2.45 mg/kg. Also, in the test filed under Rattus norvegicus [2], the Potency ratio is listed as 1.14. In addition, in the test on Canis familiaris [4], the Activity index turned out to be 0. Moreover, the inhibition result in the test on Canis familiaris [5] was “inactive”.

As for `CCCc1c2nc(C(=O)[O-])cc(OCC)c2cc2c(=O)cc(C(=O)[O-])oc12.[Na+].[Na+]`, in the test listed under Rattus norvegicus [1], the ED50 worked out at 0.3 mg/kg. The Potency ratio in the test filed under Rattus norvegicus [2] came out at 8.47. Besides, the inhibition in vivo at 10 µg/kg/min in the test on Canis familiaris [3] worked out at 32%. Also, the Activity index with Canis familiaris [4] is listed as 3.2.

For `CCCc1c2nc(C(=O)[O-])cc(Cl)c2cc2c(=O)cc(C(=O)[O-])oc12.[Na+].[Na+]`, the ED50 in the test filed under Rattus norvegicus [1] came to 1.38 mg/kg. For the same compound, the inhibition in vivo at 10 µg/kg/min in the test on Canis familiaris [3] came to 72%. Also, in the test on Canis familiaris [4], the Activity index is recorded as 7.2.

Take `CCCc1c2nc(C(=O)[O-])cc(O)c2cc2c(=O)ccoc12.[Na+]`: in the test listed under Rattus norvegicus [1], the ED50 was found to be 0.78 mg/kg. Also, in the test listed under Rattus norvegicus [2], the Potency ratio is 6.5.

For `CCCc1c2nc(C(=O)[O-])cc(NC)c2cc2c(=O)cc(C(=O)[O-])oc12.[Na+].[Na+]`, the Activity index with Canis familiaris [6] came out at 4. Moreover, the ED50 in the test listed under Rattus norvegicus [1] is 0.22 mg/kg. In the test with Monkey [7], this compound returned an IC30 of 28.5 µM. In addition, in the test filed under Rattus norvegicus [2], the Potency ratio is recorded as 7.13. Moreover, the Relative potency with Monkey [8] is on record as 35. In the test listed under Canis familiaris [9], this compound yielded a Relative activity of 1.25. Besides, the Potency result in the test listed under Rattus norvegicus [10] was “Active to induce phosphorylation”; in the test listed under Rattus norvegicus [11], 6; in the test listed under Rattus norvegicus [12], 7.1.

On to `CCCc1c2nc(C(=O)[O-])cc(N(C)C(C)=O)c2cc2c(=O)cc(C(=O)[O-])oc12.[Na+].[Na+]`, for which the Activity index in the test on Canis familiaris [6] came to 1. The ED50 in the test filed under Rattus norvegicus [1] is 4.02 mg/kg. Also, the Potency ratio in the test listed under Rattus norvegicus [2] came to 0.88.

For `O=C([O-])c1cc(Cl)c2cc3c(=O)cc(C(=O)[O-])oc3cc2n1.[Na+].[Na+]`, the ED50 in the test listed under Rattus norvegicus [1] came to 4.23 mg/kg. In addition, the Potency ratio in the test listed under Rattus norvegicus [2] is 0.72. This compound showed an Activity index in the test on Canis familiaris [4] of 0. Moreover, the inhibition entry in the test on Canis familiaris [5] is “inactive”.

Turning to `CCCc1c2nc(C(=O)[O-])cc(NCC)c2cc2c(=O)cc(C(=O)[O-])oc12.[Na+].[Na+]`, in the test listed under Rattus norvegicus [1], the ED50 was determined as 0.18 mg/kg. Moreover, the Potency ratio in the test filed under Rattus norvegicus [2] amounted to 13.8. Also, the inhibition in vivo at 10 µg/kg/min in the test with Canis familiaris [3] came out at 42%. This compound showed an Activity index in the test on Canis familiaris [4] of 4.2.

As to `CCCc1c2oc(C(=O)[O-])cc(=O)c2cc2c(=O)cc(C(=O)[O-])n(CCC)c12.[Na+].[Na+]`, the ED50 in the test filed under Rattus norvegicus [1] was found to be 3.71 mg/kg. Moreover, the Potency ratio in the test listed under Rattus norvegicus [2] was 0.43. This compound also registered an inhibition in vivo at 10 µg/kg/min in the test with Canis familiaris [3] of 28%. The same compound registered an Activity index in the test with Canis familiaris [4] of 2.8.

For `CC(C)CCn1c(C(=O)O)cc(=O)c2cc3c(=O)cc(C(=O)O)oc3cc21`, the ED50 in the test filed under Rattus norvegicus [1] is 2.05 mg/kg. The Potency ratio in the test filed under Rattus norvegicus [2] was determined as 0.54. The compound further gave an inhibition in vivo at 50 µg/kg/min in the test on Canis familiaris [13] of 68%. In the test on Canis familiaris [14], the Activity index is on record as 1.4.

Regarding `CCCc1c2nc(C(=O)[O-])cc(OC)c2cc2c(=O)cc(C(=O)[O-])oc12.[Na+].[Na+]`, in the test filed under Rattus norvegicus [1], the ED50 came out at 0.3 mg/kg. For the same compound, the Potency ratio in the test filed under Rattus norvegicus [2] is recorded as 8.35. This compound returned an inhibition in vivo at 10 µg/kg/min with Canis familiaris [3] of 43%. The Activity index in the test with Canis familiaris [4] was found to be 4.3.

Turning to `CCCc1c2nccc(O)c2cc2c(=O)cc(C(=O)[O-])oc12.[Na+]`, in the test filed under Rattus norvegicus [1], the ED50 worked out at 6.03 mg/kg. Further, the Potency ratio in the test filed under Rattus norvegicus [2] is 0.35.

Take `CCCc1c2nc(C(=O)[O-])cc(Br)c2cc2c(=O)cc(C(=O)[O-])oc12.[Na+].[Na+]`: the ED50 in the test listed under Rattus norvegicus [1] amounted to 0.55 mg/kg. The Potency ratio in the test listed under Rattus norvegicus [2] was 4.62. In addition, the inhibition in vivo at 10 µg/kg/min in the test with Canis familiaris [3] stood at 48%. In the test on Canis familiaris [4], this compound showed an Activity index of 4.8.

With `CCCc1c2nc(C(=O)[O-])cc(Oc3ccccc3)c2cc2c(=O)cc(C(=O)[O-])oc12.[Na+].[Na+]`, the ED50 in the test listed under Rattus norvegicus [1] was 1.12 mg/kg. The Potency ratio in the test listed under Rattus norvegicus [2] was found to be 1.75. For the same compound, the inhibition in vivo at 10 µg/kg/min in the test with Canis familiaris [3] came out at 68%. This compound also came in with an Activity index with Canis familiaris [4] of 6.8.

`CCCc1c2nc(C(=O)[O-])cc(N)c2cc2c(=O)cc(C(=O)[O-])oc12.[Na+].[Na+]`: the Activity index with Canis familiaris [6] came out at 4.1. Further, in the test filed under Rattus norvegicus [1], the ED50 turned out to be 0.31 mg/kg. Also, the Potency ratio in the test listed under Rattus norvegicus [2] was found to be 8.25.
